In brackets after ≈: the same amount, converted by molar mass. Activity calls are given as the source filed them. The rule behind the calls is not given here.
Key:
Pseudomonas aeruginosa [1] = test: Antibacterial activity against Pseudomonas aeruginosa isolate 1029 by microdilution method; format: functional
Pseudomonas aeruginosa [2] = test: Antibacterial activity against Pseudomonas aeruginosa isolate 869 by microdilution method; format: functional
Pseudomonas aeruginosa [3] = test: Antibacterial activity against Pseudomonas aeruginosa isolate 1062 by microdilution method; format: functional
Pseudomonas aeruginosa [4] = test: Antibacterial activity against Pseudomonas aeruginosa isolate 1052 by microdilution method; format: functional
How it was run: (§1)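 CLSI broth microdilution in cation-adjusted Mueller-Hinton broth (20–25 mg/liter Ca, 10–12.5 mg/liter Mg). Standard inoculum 10⁵ CFU/ml, incubated in ambient air. Clinical hospital isolates.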

Pseudomonas aeruginosa [5] = test: Antibacterial activity against Pseudomonas aeruginosa isolate 1082 by microdilution method; format: functional; how it was run: as §1
Pseudomonas aeruginosa [6] = test: Antibacterial activity against Pseudomonas aeruginosa isolate 1060 by microdilution method; format: functional; how it was run: as §1
Pseudomonas aeruginosa [7] = test: Antibacterial activity against Pseudomonas aeruginosa isolate 988 by microdilution method; format: functional
[8] = fT>MIC in human infected with Pseudomonas aeruginosa isolate 1005 at 500 mg administered as 1 hr infusion; format: functional
[9] = fT>MIC in human infected with Pseudomonas aeruginosa isolate 1082 at 500 mg administered as 1 hr infusion; format: functional
[10] = fT>MIC in human infected with Pseudomonas aeruginosa isolate 1058 at 500 mg administered as 1 hr infusion; format: functional
[11] = fT>MIC in human infected with Pseudomonas aeruginosa isolate 936 at 500 mg administered as 1 hr infusion; format: functional
[12] = fT>MIC in human infected with Pseudomonas aeruginosa isolate 1006 at 500 mg administered as 1 hr infusion; format: functional
[13] = fT>MIC in human infected with Pseudomonas aeruginosa isolate 1055 at 500 mg administered as 4 hr infusion; format: functional
[14] = fT>MIC in human infected with Pseudomonas aeruginosa isolate 1062 at 500 mg administered as 4 hr infusion; format: functional
[15] = fT>MIC in human infected with Pseudomonas aeruginosa isolate 906 at 500 mg administered as 4 hr infusion; format: functional
[16] = fT>MIC in human infected with Pseudomonas aeruginosa isolate 1058 at 500 mg administered as 4 hr infusion; format: functional
[17] = fT>MIC in human infected with Pseudomonas aeruginosa isolate 931 at 500 mg administered as 4 hr infusion; format: functional
[18] = fT>MIC in human infected with Pseudomonas aeruginosa isolate 944 at 500 mg administered as 4 hr infusion; format: functional
[19] = fT>MIC in human infected with Pseudomonas aeruginosa isolate 1050 at 500 mg administered as 4 hr infusion; format: functional
[20] = fT>MIC in human infected with Pseudomonas aeruginosa isolate 896 at 500 mg administered as 4 hr infusion; format: functional
[21] = fT>MIC in neutropenic mouse infected with Pseudomonas aeruginosa isolate 869 at 500 mg administered as 1 hr infusion; format: functional
How it was run: (§2)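 Free-drug time above MIC simulated from one-compartment mouse serum PK (25.2% protein binding). The mice were cyclophosphamide-neutropenic and uranyl nitrate-renally impaired. Regimen was subcutaneous 10, 15, 2.5, 1.25, 0.5, 0.25 mg/kg at 0, 0.5, 2.5, 4, 5.5, 7 h, repeated every 8 h over 24 h.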

[22] = fT>MIC in neutropenic mouse infected with Pseudomonas aeruginosa isolate 1062 at 500 mg administered as 1 hr infusion; format: functional; how it was run: as §2
[23] = fT>MIC in neutropenic mouse infected with Pseudomonas aeruginosa isolate 1005 at 500 mg administered as 1 hr infusion; format: functional
[24] = fT>MIC in neutropenic mouse infected with Pseudomonas aeruginosa isolate 1052 at 500 mg administered as 1 hr infusion; format: functional; how it was run: as §2
[25] = fT>MIC in neutropenic mouse infected with Pseudomonas aeruginosa isolate 931 at 500 mg administered as 1 hr infusion; format: functional; how it was run: as §2
[26] = fT>MIC in neutropenic mouse infected with Pseudomonas aeruginosa isolate 1060 at 500 mg administered as 1 hr infusion; format: functional; how it was run: as §2
[27] = fT>MIC in neutropenic mouse infected with Pseudomonas aeruginosa isolate 1029 at 500 mg administered as 4 hr infusion; format: functional
[28] = fT>MIC in neutropenic mouse infected with Pseudomonas aeruginosa isolate 935 at 500 mg administered as 4 hr infusion; format: functional
How it was run: (§3)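 Mouse fT>MIC was modelled with first-order one-compartment serum PK and 25.2% binding. Mice were neutropenic (cyclophosphamide) with uranyl nitrate renal impairment. Subcutaneous doses were 5.5, 2.25, 4.5, 4.5, 4.5, 4.5, 0.75, 0.375 mg/kg at 0, 0.5, 1.5, 2.5, 3.5, 4.5, 6, 7.5 h per 8-h interval over 24 h.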

[29] = fT>MIC in neutropenic mouse infected with Pseudomonas aeruginosa isolate 1036 at 500 mg administered as 4 hr infusion; format: functional; how it was run: as §3
[30] = fT>MIC in neutropenic mouse infected with Pseudomonas aeruginosa isolate 1058 at 500 mg administered as 4 hr infusion; format: functional; how it was run: as §3
[31] = fT>MIC in neutropenic mouse infected with Pseudomonas aeruginosa isolate 1060 at 500 mg administered as 4 hr infusion; format: functional; how it was run: as §3
[32] = fT>MIC in neutropenic mouse infected with Pseudomonas aeruginosa isolate 936 at 500 mg administered as 4 hr infusion; format: functional; how it was run: as §3
[33] = fT>MIC in neutropenic mouse infected with Pseudomonas aeruginosa isolate 1006 at 500 mg administered as 4 hr infusion; format: functional
[34] = Cmax in Pseudomonas aeruginosa ATCC 27853 infected neutropenic ICR mouse at 150 mg/kg, sc administered as single dose 2 hrs postinfection by HPLC; format: ADME, organism-based; set-up: dose 150 mg/kg, route subcutaneous; details: in vivo
How it was run: (§4)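 Neutropenic mice (cyclophosphamide ip 150 and 100 mg/kg, 4 and 1 days before inoculation) with uranyl nitrate 5 mg/kg ip 3 days before, for renal impairment. Thigh infection with ATCC 27853 at 10⁶ CFU/ml, 0.1 ml per thigh. Single sc doses 2 h later. Intracardiac blood from 6–12 mice per time point, eight time points over 4 h. Serum assayed by HPLC (linear 0.5–40 μg/ml). One-compartment first-order fit.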

[35] = AUC (0 to 24 hrs) in Pseudomonas aeruginosa ATCC 27853 infected neutropenic ICR mouse at 10 mg/kg, sc administered as single dose 2 hrs postinfection; format: ADME, organism-based; set-up: time < 24 hr, dose 10 mg/kg, route subcutaneous; details: plasma; how it was run: as §4
[36] = Clearance in Pseudomonas aeruginosa ATCC 27853 infected neutropenic ICR mouse at 50 mg/kg, sc administered as single dose 2 hrs postinfection; format: ADME, organism-based; set-up: dose 50 mg/kg, route subcutaneous; details: in vivo; how it was run: as §4
[37] = Cmax in healthy human at 500 mg administered as as 4 hr infusion; format: ADME, organism-based; set-up: dose 500 mg; details: in vivo, iv
[38] = fT>MIC in neutropenic mouse thigh infection model at 4 to 8 ug/ml after 24 hrs; format: functional; how it was run: as §2
Pseudomonas aeruginosa [39] = test: Antibacterial activity against Pseudomonas aeruginosa isolate at 8 to 16 ug/ml after 24 hrs; format: functional, organism-based
Pseudomonas aeruginosa [40] = test: Antibacterial activity against Pseudomonas aeruginosa isolate 931 by fractionation study; format: functional
Pseudomonas aeruginosa [41] = test: Antibacterial activity against Pseudomonas aeruginosa isolate 944 by fractionation study; format: functional
Pseudomonas aeruginosa [42] = test: Antibacterial activity against Pseudomonas aeruginosa isolate 1060 by fractionation study; format: functional

SMILES: C[C@@H](O)[C@H]1C(=O)N2C(C(=O)O)=C(S[C@@H]3CN[C@H](CNS(N)(=O)=O)C3)[C@H](C)[C@H]12 [DORIPENEM]
- MIC (Pseudomonas aeruginosa [1]): 0.125 µg/mL (≈ 0.297 µM)
- MIC (Pseudomonas aeruginosa [2]): 0.25 µg/mL (≈ 0.595 µM)
- MIC (Pseudomonas aeruginosa [3]): 0.5 µg/mL (≈ 1.19 µM)
- MIC (Pseudomonas aeruginosa [4]): 1 µg/mL (≈ 2.38 µM)
- MIC (Pseudomonas aeruginosa [5]): 1 µg/mL (≈ 2.38 µM)
- MIC (Pseudomonas aeruginosa [6]): 4 µg/mL (≈ 9.51 µM)
- MIC (Pseudomonas aeruginosa [7]): 8 µg/mL (≈ 19 µM)
- fT>MIC [8]: 55%
- fT>MIC [9]: 55%
- fT>MIC [10]: 40%
- fT>MIC [11]: 17.5%
- fT>MIC [12]: 17.5%
- fT>MIC [13]: 95%
- fT>MIC [14]: 95%
- fT>MIC [15]: 65%
- fT>MIC [16]: 65%
- fT>MIC [17]: 55%
- fT>MIC [18]: 55%
- fT>MIC [19]: 55%
- fT>MIC [20]: 0%
- fT>MIC [21]: 90%
- fT>MIC [22]: 75%
- fT>MIC [23]: 55%
- fT>MIC [24]: 55%
- fT>MIC [25]: 30%
- fT>MIC [26]: 30%
- fT>MIC [27]: 100%
- fT>MIC [28]: 82.5%
- fT>MIC [29]: 70%
- fT>MIC [30]: 70%
- fT>MIC [31]: 52.5%
- fT>MIC [32]: 0%
- fT>MIC [33]: 0%
- Cmax [34]: 194 µg/mL
- AUC(0-t) at 24 h [35]: 13500 ng·h/mL
- CL/F [36]: 13.1 mL/min/kg
- Cmax [37]: 7.79 µg/mL
- fT>MIC [38]: 20%
- Activity (Pseudomonas aeruginosa [39]): inactive
- MIC (Pseudomonas aeruginosa [40]): 3 µg/mL (≈ 7.13 µM)
- MIC (Pseudomonas aeruginosa [41]): 3 µg/mL (≈ 7.13 µM)
- MIC (Pseudomonas aeruginosa [42]): 2.75 µg/mL (≈ 6.54 µM)

Reference: ChEMBL document CHEMBL1275447 (Antimicrob Agents Chemother, 2008)
